# The source made the active and inactive calls. No cut-off for these calls is given here.
# Tested on: not listed separately
# Assay: Antioxidant activity assessed as AAPH radical scavenging activity preincubated for 15 mins with fluorescein before AAPH addition and recorded every 2 mins for 160 mins by ORAC-FL assay
# Assay type: functional
# Conditions: not given
# Outline: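 ORAC-FL assay in 75 mM PBS, pH 7.4. Compound was preincubated with fluorescein (20 nM final) for 15 min at 37 °C, then AAPH (18 mM final) was added. Fluorescence (ex 460/em 520 nm) was read every 2 min for 160 min. Net area under the decay curve, blank-normalized, is expressed as µM Trolox equivalents per µM compound. Duplicates, ≥3 independent assays.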
row,Structure (SMILES),Activity
1,COc1ccc(-c2coc3cc(OCCNC4CCCC4)ccc3c2=O)cc1,0.01 equiv/µM
2,O=c1c(-c2ccc(OCCN3CCCCC3)cc2)coc2cc(OCCCCN3CCCCC3)ccc12,0.11 equiv/µM
3,COc1ccc(-c2coc3cc(OCCCCN4CCCCC4)ccc3c2=O)cc1,0.07 equiv/µM
4,CCN(C)CCCCOc1ccc2c(=O)c(-c3ccc(OC)cc3)coc2c1,0.11 equiv/µM
5,COc1ccc(-c2coc3cc(OCCNC4CCCCC4)ccc3c2=O)cc1,0.01 equiv/µM
6,Cc1c(C)c2c(c(C)c1O)CCC(C)(C(=O)O)O2 (stereo not given),1 equiv/µM
7,COc1ccc(-c2coc3cc(OCCN4C(=O)c5ccccc5C4=O)ccc3c2=O)cc1,0.01 equiv/µM
8,COc1ccc(-c2coc3cc(OCCOCCN4CCCCC4)ccc3c2=O)cc1,0.01 equiv/µM
9,COc1ccc(-c2coc3cc(OCCNC(=O)OC(C)(C)C)ccc3c2=O)cc1,0.05 equiv/µM
10,COc1ccc(-c2coc3cc(OCCN)ccc3c2=O)cc1.Cl,0.08 equiv/µM
11,CCN(C)CCCOc1ccc2c(=O)c(-c3ccc(OC)cc3)coc2c1,0.12 equiv/µM
12,COc1ccc(-c2coc3cc(OCCNc4c5c(nc6ccccc46)CCCC5)ccc3c2=O)cc1,0.01 equiv/µM
13,O=c1c(-c2ccc(OCCN3CCCCC3)cc2)coc2cc(OCCN3CCCC3)ccc12,0.14 equiv/µM
14,O=c1c(-c2ccc(OCCN3CCCCC3)cc2)coc2cc(OCCN3CCCCC3)ccc12,0.14 equiv/µM
15,O=c1c(-c2ccc(O)cc2)coc2cc(OCCCCN3CCCCC3)ccc12,0.88 equiv/µM

# Tested on: BV-2
# Assay: Antiinflammatory activity in mouse BV2 cells assessed as reduction in LPS-induced TNF-alpha production at 10 uM pretreated for 1 hr followed by LPS challenge and measured after 24 hrs by ELISA assay
# Assay type: functional, cell-based
# Conditions: not given
row,Structure (SMILES),Activity
1,COc1cc2c(cc1OC)C(=O)C(CC1CCN(Cc3ccccc3)CC1)C2 (stereo not given) [DONEPEZIL],inactive

# Molecular target: T1, Acetylcholinesterase (Mus musculus, UniProt P21836)
# T1 sequence (P21836 whole entry): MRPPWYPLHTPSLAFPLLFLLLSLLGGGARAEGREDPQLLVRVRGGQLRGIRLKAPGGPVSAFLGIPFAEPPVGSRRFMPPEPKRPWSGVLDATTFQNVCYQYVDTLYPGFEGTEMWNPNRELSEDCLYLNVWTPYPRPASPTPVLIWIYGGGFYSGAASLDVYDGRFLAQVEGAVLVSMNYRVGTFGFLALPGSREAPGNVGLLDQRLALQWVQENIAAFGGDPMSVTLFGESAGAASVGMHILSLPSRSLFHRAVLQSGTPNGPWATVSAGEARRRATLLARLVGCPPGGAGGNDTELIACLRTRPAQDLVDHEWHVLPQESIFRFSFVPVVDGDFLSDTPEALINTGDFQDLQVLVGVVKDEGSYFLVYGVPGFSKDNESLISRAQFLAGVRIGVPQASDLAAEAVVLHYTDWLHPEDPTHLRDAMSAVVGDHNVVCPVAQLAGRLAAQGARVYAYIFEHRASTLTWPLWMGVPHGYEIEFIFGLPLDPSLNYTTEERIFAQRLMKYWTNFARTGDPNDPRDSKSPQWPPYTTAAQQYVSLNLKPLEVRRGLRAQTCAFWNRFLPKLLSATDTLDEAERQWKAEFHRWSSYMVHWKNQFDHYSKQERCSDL
# Assay: Inhibition of mouse brain AChE using acetylthiocholine iodide as substrate measured after 30 mins by Ellman's method
# Conditions: not given
row,Structure (SMILES),IC50
1,COc1ccc(-c2coc3cc(OCCNC(=O)OC(C)(C)C)ccc3c2=O)cc1,Not Active

# Same assay, conditions: read-out: IC50
row,Structure (SMILES),IC50
1,COc1ccc(-c2coc3cc(OCCNC4CCCC4)ccc3c2=O)cc1,4.5 µM
2,O=c1c(-c2ccc(OCCN3CCCCC3)cc2)coc2cc(OCCCCN3CCCCC3)ccc12,0.2 µM
3,COc1ccc(-c2coc3cc(OCCCCN4CCCCC4)ccc3c2=O)cc1,3.98 µM
4,CCN(C)CCCCOc1ccc2c(=O)c(-c3ccc(OC)cc3)coc2c1,9.47 µM
5,COc1ccc(-c2coc3cc(OCCNC4CCCCC4)ccc3c2=O)cc1,5 µM
6,COc1ccc(-c2coc3cc(OCCN4C(=O)c5ccccc5C4=O)ccc3c2=O)cc1,> 50 µM
7,COc1ccc(-c2coc3cc(OCCOCCN4CCCCC4)ccc3c2=O)cc1,> 50 µM
8,COc1ccc(-c2coc3cc(OCCN)ccc3c2=O)cc1.Cl,> 50 µM
9,CCN(C)CCCOc1ccc2c(=O)c(-c3ccc(OC)cc3)coc2c1,22.6 µM
10,COc1ccc(-c2coc3cc(OCCNc4c5c(nc6ccccc46)CCCC5)ccc3c2=O)cc1,0.96 µM
11,O=c1c(-c2ccc(OCCN3CCCCC3)cc2)coc2cc(OCCN3CCCC3)ccc12,0.71 µM
12,O=c1c(-c2ccc(OCCN3CCCCC3)cc2)coc2cc(OCCN3CCCCC3)ccc12,0.35 µM
13,O=c1c(-c2ccc(O)cc2)coc2cc(OCCCCN3CCCCC3)ccc12,26.8 µM

# Molecular target: T2, Histamine H3 receptor (Homo sapiens, UniProt Q9Y5N1)
# Assay: Inhibition of human H3R expressed in methylhistamine-induced human H3-bla U2OS cells incubated for 30 mins by beta-lactamase complementation technology
# Assay type: cell-based
# Conditions: read-out: IC50
# Outline: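 H3-bla U2OS cells co-express human H3R-Gal4-VP16 (TEV site) and β-arrestin/TEV protease with a UAS-β-lactamase reporter. IC50 came from log concentration-inhibition curves. Triplicates, three independent experiments.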
# T2 sequence (Q9Y5N1 whole entry): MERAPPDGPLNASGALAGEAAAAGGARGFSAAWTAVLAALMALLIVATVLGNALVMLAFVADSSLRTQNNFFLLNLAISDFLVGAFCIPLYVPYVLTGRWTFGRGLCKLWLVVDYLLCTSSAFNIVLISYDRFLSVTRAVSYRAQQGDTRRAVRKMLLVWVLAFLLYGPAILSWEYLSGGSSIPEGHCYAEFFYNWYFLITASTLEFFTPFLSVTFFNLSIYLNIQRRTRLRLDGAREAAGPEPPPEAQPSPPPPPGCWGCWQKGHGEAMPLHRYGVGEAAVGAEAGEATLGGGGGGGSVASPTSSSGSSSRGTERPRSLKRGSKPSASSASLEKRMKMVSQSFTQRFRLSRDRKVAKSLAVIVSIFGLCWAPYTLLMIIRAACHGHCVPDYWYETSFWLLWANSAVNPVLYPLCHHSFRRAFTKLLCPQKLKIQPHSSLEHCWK
row,Structure (SMILES),IC50
1,COc1ccc(-c2coc3cc(OCCNC4CCCC4)ccc3c2=O)cc1,> 50 µM
2,O=c1c(-c2ccc(OCCN3CCCCC3)cc2)coc2cc(OCCCCN3CCCCC3)ccc12,0.41 µM
3,COc1ccc(-c2coc3cc(OCCCCN4CCCCC4)ccc3c2=O)cc1,0.73 µM
4,CCN(C)CCCCOc1ccc2c(=O)c(-c3ccc(OC)cc3)coc2c1,0.43 µM
5,COc1ccc(-c2coc3cc(OCCNC4CCCCC4)ccc3c2=O)cc1,> 50 µM
6,COc1ccc(-c2coc3cc(OCCOCCN4CCCCC4)ccc3c2=O)cc1,> 50 µM
7,CCN(C)CCCOc1ccc2c(=O)c(-c3ccc(OC)cc3)coc2c1,0.52 µM
8,COc1ccc(-c2coc3cc(OCCNc4c5c(nc6ccccc46)CCCC5)ccc3c2=O)cc1,> 10 µM
9,O=c1c(-c2ccc(OCCN3CCCCC3)cc2)coc2cc(OCCN3CCCC3)ccc12,2.07 µM
10,O=c1c(-c2ccc(OCCN3CCCCC3)cc2)coc2cc(OCCN3CCCCC3)ccc12,1.94 µM
11,O=c1c(-c2ccc(O)cc2)coc2cc(OCCCCN3CCCCC3)ccc12,> 50 µM

# Same assay, conditions: u2os
row,Structure (SMILES),IC50
1,COc1ccc(-c2coc3cc(OCCN4C(=O)c5ccccc5C4=O)ccc3c2=O)cc1,Not Active
2,COc1ccc(-c2coc3cc(OCCNC(=O)OC(C)(C)C)ccc3c2=O)cc1,Not Active
3,COc1ccc(-c2coc3cc(OCCN)ccc3c2=O)cc1.Cl,Not Active

# Molecular target: T3, Acetylcholinesterase (Mus musculus) (UniProt P21836)
# T3 sequence (whole entry): T1 sequence (P21836 whole entry)
# Conditions: at 10 µM
row,Structure (SMILES),inhibition
1,COc1ccc(-c2coc3cc(OCCNC4CCCC4)ccc3c2=O)cc1,78.5%
2,O=c1c(-c2ccc(OCCN3CCCCC3)cc2)coc2cc(OCCCCN3CCCCC3)ccc12,85.1%
3,COc1ccc(-c2coc3cc(OCCNC4CCCCC4)ccc3c2=O)cc1,73.7%
4,COc1ccc(-c2coc3cc(OCCN4C(=O)c5ccccc5C4=O)ccc3c2=O)cc1,11.2%
5,COc1ccc(-c2coc3cc(OCCOCCN4CCCCC4)ccc3c2=O)cc1,35%
6,COc1ccc(-c2coc3cc(OCCNC(=O)OC(C)(C)C)ccc3c2=O)cc1,-0.17%
7,COc1ccc(-c2coc3cc(OCCN)ccc3c2=O)cc1.Cl,16.9%
8,COc1ccc(-c2coc3cc(OCCNc4c5c(nc6ccccc46)CCCC5)ccc3c2=O)cc1,85.8%
9,O=c1c(-c2ccc(OCCN3CCCCC3)cc2)coc2cc(OCCN3CCCCC3)ccc12,82.8%
10,O=c1c(-c2ccc(O)cc2)coc2cc(OCCCCN3CCCCC3)ccc12,63.4%

# Molecular target: T2, Histamine H3 receptor
# Assay: Inhibition of human H3R expressed in methylhistamine-induced human H3-bla U2OS cells at 10 uM incubated for 30 mins by beta-lactamase complementation technology relative to control
# Assay type: cell-based
# Conditions: not given
row,Structure (SMILES),inhibition
1,COc1ccc(-c2coc3cc(OCCNC4CCCC4)ccc3c2=O)cc1,47.1%
2,O=c1c(-c2ccc(OCCN3CCCCC3)cc2)coc2cc(OCCCCN3CCCCC3)ccc12,72.4%
3,S=C(NC1CCCCC1)N1CCC(c2cnc[nH]2)CC1 [THIOPERAMIDE],71.1%
4,COc1ccc(-c2coc3cc(OCCNC4CCCCC4)ccc3c2=O)cc1,41%
5,COc1ccc(-c2coc3cc(OCCOCCN4CCCCC4)ccc3c2=O)cc1,30.3%
6,COc1ccc(-c2coc3cc(OCCN)ccc3c2=O)cc1.Cl,-6.69%
7,COc1ccc(-c2coc3cc(OCCNc4c5c(nc6ccccc46)CCCC5)ccc3c2=O)cc1,60.5%
8,O=c1c(-c2ccc(OCCN3CCCCC3)cc2)coc2cc(OCCN3CCCCC3)ccc12,71.5%
9,O=c1c(-c2ccc(O)cc2)coc2cc(OCCCCN3CCCCC3)ccc12,6.88%

# Tested on: not listed separately
# Assay: Cytotoxicity in human SH-SY5Y cells assessed as reduction in cell viability after 72 hrs incubation by MTT assay
# Conditions: SH-SY5Y cells
row,Structure (SMILES),CC50 at 72 h
1,CCN(C)C(=O)Oc1cccc([C@H](C)N(C)C)c1 [RIVASTIGMINE],67.8 µM
2,S=C(NC1CCCCC1)N1CCC(c2cnc[nH]2)CC1 [THIOPERAMIDE],85.8 µM

# Same assay, conditions: sh-sy5y
row,Structure (SMILES),CC50 at 72 h
1,COc1cc2c(cc1OC)C(=O)C(CC1CCN(Cc3ccccc3)CC1)C2 (stereo not given) [DONEPEZIL],25.1 µM

# Molecular target: Cholinesterase (Mus musculus, UniProt Q03311)
# Assay: Inhibition of mouse plasma BuChE using S-butyrylacetylthiocholine iodide as substrate measured after 30 mins by Ellman's method relative to control
# Conditions: not given
# Chain of Cholinesterase (Q03311 whole entry): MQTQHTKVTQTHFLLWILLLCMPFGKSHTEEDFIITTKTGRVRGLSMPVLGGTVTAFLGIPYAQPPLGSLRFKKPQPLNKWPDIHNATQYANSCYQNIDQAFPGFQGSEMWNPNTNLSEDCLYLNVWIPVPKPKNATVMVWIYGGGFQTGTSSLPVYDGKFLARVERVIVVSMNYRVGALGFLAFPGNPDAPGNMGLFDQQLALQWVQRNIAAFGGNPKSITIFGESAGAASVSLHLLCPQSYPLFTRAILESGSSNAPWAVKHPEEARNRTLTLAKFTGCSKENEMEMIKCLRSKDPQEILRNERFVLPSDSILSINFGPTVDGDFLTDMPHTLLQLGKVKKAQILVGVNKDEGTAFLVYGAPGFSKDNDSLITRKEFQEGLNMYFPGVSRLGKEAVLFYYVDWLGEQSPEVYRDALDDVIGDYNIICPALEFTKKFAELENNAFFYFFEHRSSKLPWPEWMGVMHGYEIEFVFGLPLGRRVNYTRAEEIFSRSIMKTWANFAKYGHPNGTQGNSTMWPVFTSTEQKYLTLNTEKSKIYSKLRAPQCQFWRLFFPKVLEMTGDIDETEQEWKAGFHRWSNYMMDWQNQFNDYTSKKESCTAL
row,Structure (SMILES),IC50
1,COc1ccc(-c2coc3cc(OCCN4C(=O)c5ccccc5C4=O)ccc3c2=O)cc1,Not Active
2,COc1ccc(-c2coc3cc(OCCNC(=O)OC(C)(C)C)ccc3c2=O)cc1,Not Active
3,COc1ccc(-c2coc3cc(OCCN)ccc3c2=O)cc1.Cl,Not Active

# Same assay, conditions: read-out: IC50
row,Structure (SMILES),IC50
1,COc1ccc(-c2coc3cc(OCCNC4CCCC4)ccc3c2=O)cc1,5.98 µM
2,O=c1c(-c2ccc(OCCN3CCCCC3)cc2)coc2cc(OCCCCN3CCCCC3)ccc12,2.49 µM
3,COc1ccc(-c2coc3cc(OCCCCN4CCCCC4)ccc3c2=O)cc1,8.83 µM
4,COc1ccc(-c2coc3cc(OCCNC4CCCCC4)ccc3c2=O)cc1,21.6 µM
5,COc1ccc(-c2coc3cc(OCCOCCN4CCCCC4)ccc3c2=O)cc1,> 50 µM
6,COc1ccc(-c2coc3cc(OCCNc4c5c(nc6ccccc46)CCCC5)ccc3c2=O)cc1,0.38 µM
7,O=c1c(-c2ccc(OCCN3CCCCC3)cc2)coc2cc(OCCN3CCCC3)ccc12,4.55 µM
8,O=c1c(-c2ccc(OCCN3CCCCC3)cc2)coc2cc(OCCN3CCCCC3)ccc12,2.92 µM
9,O=c1c(-c2ccc(O)cc2)coc2cc(OCCCCN3CCCCC3)ccc12,24.8 µM

# Tested on: SH-SY5Y
# Assay: Neuroprotective activity against copper-induced cytotoxicity in human SH-SY5Y cells expressing APP Swedish mutant assessed as increase in cell viability at 10 uM pre-incubated for 2 hrs followed by copper addition and measured after 24 hrs by MTT assay
# Assay type: functional, cell-based
# Conditions: not given
row,Structure (SMILES),Activity
1,COc1cc2c(cc1OC)C(=O)C(CC1CCN(Cc3ccccc3)CC1)C2 (stereo not given) [DONEPEZIL],inactive

# Tested on: BV-2
# Assay: Antiinflammatory activity in mouse BV2 cells assessed as reduction in LPS-induced IL-6 production at 10 uM pretreated for 1 hr followed by LPS challenge and measured after 24 hrs by ELISA assay
# Assay type: functional, cell-based
# Conditions: not given
row,Structure (SMILES),Activity
1,COc1cc2c(cc1OC)C(=O)C(CC1CCN(Cc3ccccc3)CC1)C2 (stereo not given) [DONEPEZIL],inactive

# From ChEMBL document CHEMBL4433203, “Design, synthesis, and evaluation of isoflavone analogs as multifunctional agents for the treatment of Alzheimer's disease” (Eur J Med Chem, 2019)
